An excerpt weighted towards active compounds, which were near 2.3% of everything screened.
TRPC6 inh – mouse TRPC6 channel inhibitors, primary screen, cell-based, HEK293, membrane potential dye; Short transient receptor potential channel 6 (Mus musculus), Q61143; ACh-evoked depolarization; active compounds read low; B-score at 10 µM; 310,000 tested, 1.1% active; AID 2553, 2010;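 active means B-score under library mean minus 3 SD, initial fluorescence not abnormally high, positive integrated signal ratio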;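 further: B-score derived from integrated fluorescence ratio over the kinetic read; more negative B-score means stronger inhibition of depolarization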
TRPC4 agonist – activators of mouse TRPC4 channel, primary screen, Fluo4 calcium, HEK293 TRPC4beta/mu-opioid cells | B-score at 10 µM | Fluo4 calcium fluorescence; active compounds read high | Short transient receptor potential channel 4 (Mus musculus), Q9QUQ5 | 310,000 tested, 0.49% active;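 active means B-score above 5 SD of library B-scores, and initial fluorescence ratio not above library mean plus 5 SD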;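 further: positive B-score marks a calcium rise read as TRPC4 activation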
Target sequence (Q9QUQ5 whole entry, looked up): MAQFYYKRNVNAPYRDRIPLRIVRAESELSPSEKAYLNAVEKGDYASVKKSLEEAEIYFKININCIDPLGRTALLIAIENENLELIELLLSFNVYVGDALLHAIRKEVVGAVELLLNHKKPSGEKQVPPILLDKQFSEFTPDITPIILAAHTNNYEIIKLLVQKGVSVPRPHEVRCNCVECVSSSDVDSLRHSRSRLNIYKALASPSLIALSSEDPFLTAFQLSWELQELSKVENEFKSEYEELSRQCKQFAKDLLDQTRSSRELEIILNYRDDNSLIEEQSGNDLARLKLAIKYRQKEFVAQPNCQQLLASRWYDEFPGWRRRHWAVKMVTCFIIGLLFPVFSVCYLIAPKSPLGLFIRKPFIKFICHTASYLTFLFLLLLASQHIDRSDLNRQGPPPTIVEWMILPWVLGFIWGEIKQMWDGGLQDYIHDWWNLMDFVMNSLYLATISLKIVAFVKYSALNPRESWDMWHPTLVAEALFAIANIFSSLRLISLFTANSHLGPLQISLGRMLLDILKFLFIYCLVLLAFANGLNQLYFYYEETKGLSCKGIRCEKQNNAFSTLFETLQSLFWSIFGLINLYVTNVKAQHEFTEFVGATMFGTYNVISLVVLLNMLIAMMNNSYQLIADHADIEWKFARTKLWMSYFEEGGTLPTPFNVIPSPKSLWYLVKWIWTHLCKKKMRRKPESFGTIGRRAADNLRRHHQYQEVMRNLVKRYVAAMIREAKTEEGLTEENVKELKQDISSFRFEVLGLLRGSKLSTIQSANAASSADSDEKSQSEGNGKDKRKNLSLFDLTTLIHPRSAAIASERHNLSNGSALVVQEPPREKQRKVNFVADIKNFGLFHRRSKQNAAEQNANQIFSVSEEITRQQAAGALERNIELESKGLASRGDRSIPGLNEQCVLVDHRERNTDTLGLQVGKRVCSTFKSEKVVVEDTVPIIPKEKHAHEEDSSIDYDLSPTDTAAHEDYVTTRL
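Technique: kinetic Fluo4 calcium fluorescence; Test system: TRPC4beta and mu-opioid receptor HEK293 stable cells; Measure: B-scored integrated calcium fluorescence ratio; Benchmarks: low control buffer alone, high control maximal DAMGO; Schedule: 45 min room-temperature Fluo4 loading, 110 s read.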
TRPC6 activator – mouse TRPC6 channel activators, primary screen, cell-based, HEK293, membrane potential dye; Short transient receptor potential channel 6 (Mus musculus), Q61143; HEK293-TRPC6 membrane potential dye fluorescence; active compounds read high; B-score at 10 µM; 310,000 tested, 0.13% active; AID 2550, 2010;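 active means B-score of the integrated fluorescence ratio above library mean plus 3 SD, and starting fluorescence ratio within library mean plus 5 SD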;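 further: higher score means more depolarization so channel activation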
TRPC4 block – inhibitors of mouse TRPC4 channel, primary screen, Fluo4 calcium, HEK293 TRPC4beta/mu-opioid cells | Short transient receptor potential channel 4 (Mus musculus), Q9QUQ5 | DAMGO-evoked Fluo4 calcium flux; active compounds read low | B-score at 10 µM | 300,000 tested, 0.39% active;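 active means B-score over 3 SD under the library average, no early fluorescence shift, positive overall ratio signal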
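Signal: kinetic Fluo4 fluorescence imaging of calcium influx. Material: stable TRPC4beta/mu-opioid receptor HEK293 cells. Probe or stimulus: DAMGO in two steps, submaximal then maximal.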
TRPC4 PAM – positive allosteric modulators of TRPC4, primary screen, cell-based, mouse TRPC4beta, HEK293 mu-opioid, Fluo-4 calcium | Short transient receptor potential channel 4 (Mus musculus), Q9QUQ5 | DAMGO EC20, Fluo-4 Ca2+ flux; active compounds read high | B-score at 10 µM | 310,000 tested, 0.42% active;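 active means B-score of calcium response area above 5 SD of library B-scores, with initial fluorescence ratio within 5 SD of library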
TRPC4 sel inh 2 – second selectivity test of TRPC6 inhibitors: effect on mouse TRPC4. HEK293 TRPC4/MOR, membrane potential dye fluorescence; channel activated by saturating DAMGO dose. 920 tested, 42% active. AID 2776. inhibition, % at 10 µM. shares compounds with TRPC6 inh;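 active means compounds whose fluorescence signal differed from control wells by over 3 SD, either direction, in both duplicate plates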
TRPC4 spec – mouse TRPC4 modulation by TRPC6 hits, confirmation, selectivity assay for TRPC6 inhibitor project, cell-based, HEK293 TRPC4/mu-opioid, membrane potential dye. shares compounds with TRPC6 inh. AID 2777, 2010. activity change, negative = inhibition, % at 10 µM. membrane potential fluorescence. 920 tested, 61% active;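 active means rise or fall in signal beyond 3 SD of buffer-only wells in both replicate plates, either sign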;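 further: integrated kinetic ratio of fluorescence range over baseline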
HEK293 MPD ctr 2-1 – nonspecific membrane potential effects, parental HEK293, confirmation, counter-screen for TRPC6 inhibitor project, cell-based, second counter screen; parental HEK293 membrane potential dye fluorescence; maximal acetylcholine challenge after compound addition; 920 tested, 31% active; shares compounds with TRPC6 inh; signal change vs control, % at 10 µM;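 active means membrane potential signal moving either way by over 3 SD of the maximum-effect control, in both duplicate plates, meaning non-specific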
HEK293 MPD ctr-1 – membrane potential modulation in parental HEK293, confirmation, counter-screen for TRPC6 inhibitor project, cell-based | shares compounds with TRPC6 inh | parental HEK293 membrane potential dye fluorescence | membrane potential signal change, % at 10 µM | 920 tested, 60% active;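 active means membrane potential signal shifting up or down by more than 3 SD of buffer-only wells, on both duplicate plates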
HEK293 MPD ctr-2 – parental HEK293 membrane potential modulation, confirmation, counter-screen for TRPC6 modulator project, cell-based; membrane potential signal change, % at 10 µM; 2,400 tested, 51% active; shares compounds with TRPC6 inh; membrane potential dye fluorescence;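 active means membrane potential signal moves up or down beyond 5 SD from buffer-only wells, on both duplicate plates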
HEK293 MPD ctr 2-2 – parental HEK293 nonspecific activity of TRPC6 modulators, second screen. 2,400 tested, 14% active. shares compounds with TRPC6 inh. membrane potential dye fluorescence; after compound, maximal acetylcholine stimulation. inhibition, % at 10 µM. AID 488926;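 active means membrane potential signal drops by more than 5 SD from the mean control signal, in both duplicate plates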
TRPC4 ctr mod – TRPC4 modulation by TRPC6 hit compounds, confirmation, selectivity assay for TRPC6 modulator project, cell-based, HEK293 TRPC4/mu-opioid, membrane potential dye, mouse; AID 488927, 2010; percent change from control (negative = decrease, positive = increase), % at 10 µM; shares compounds with TRPC6 inh; membrane potential fluorescence; 2,400 tested, 69% active;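 active means membrane potential signal moved up or down beyond 5 SD of buffer control wells, in both duplicate plates, actives on both sides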
TRPC4/MOR inh 2 – second check of whether TRPC6 modulators also affect mouse TRPC4; shares compounds with TRPC6 inh; HEK293 TRPC4/mu-opioid, membrane potential dye fluorescence; stimulated with maximal-effect DAMGO; inhibition, % at 10 µM; 2,400 tested, 55% active;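 active means drop in membrane potential signal beyond 5 SD of the control wells in both duplicate plates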;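 further: TRPC4 counter screen for TRPC6 hits run under conditions tuned for TRPC6 not TRPC4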
TRPC6 block conf – mouse TRPC6 channel inhibitors, confirmation, HEK293 cells, membrane potential dye, duplicate; inhibition, % at 10 µM; ACh-evoked depolarization; 3,300 tested, 43% active; shares compounds with TRPC6 inh;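 active means fluorescence ratio falls more than 5 SD below the full-stimulation control mean, in both duplicate runs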;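 further: integrated fluorescence ratio of peak minus minimum over baseline after agonist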
TRPC6 act confirm – mouse TRPC6 channel activators, confirmation, HEK293 cells, membrane potential dye, duplicate; shares compounds with TRPC6 inh; HEK293-TRPC6 membrane potential dye fluorescence, FDSS; activation, % at 10 µM; 2,800 tested, 11% active; AID 488961, 2010;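 active means ratio signal rise beyond 5 SD above unstimulated control wells' mean, seen in both duplicate runs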
Numbers stand for hits.

Screening Nc1ccc(-c2cnc[nH]2)cc1[N+](=O)[O-] returned TRPC6 inh inactive, TRPC4 agonist inactive, TRPC6 activator inactive, TRPC4 block inactive and TRPC4 PAM inactive.
Screening COc1ccc(CN=CC2=C(O)CNC2=O)cc1 returned TRPC6 inh inactive, TRPC4 agonist inactive, TRPC6 activator inactive, TRPC4 block inactive and TRPC4 PAM inactive.
Screening CC(C)n1cnc2c(N(C)c3ccccc3)nc(N(CCN(C)C)Cc3ccccc3)nc21 returned TRPC6 inh -5.8, TRPC4 agonist 110, TRPC6 activator inactive, TRPC4 block inactive, TRPC4 PAM inactive, HEK293 MPD ctr-2 87%, HEK293 MPD ctr 2-2 inactive, TRPC4 ctr mod 40%, TRPC4/MOR inh 2 96%, TRPC6 block conf 48% and TRPC6 act confirm inactive.
For CCOC(=O)c1cnc2c(CC)cccc2c1NCCN1CCOCC1 the results were TRPC6 inh inactive, TRPC4 agonist inactive, TRPC6 activator inactive, TRPC4 block inactive and TRPC4 PAM inactive.
Screening N#CC1=C(N)SC(C(=O)c2ccccc2)C1c1cccs1 (stereo not drawn) returned TRPC6 inh inactive, TRPC4 agonist inactive, TRPC6 activator inactive, TRPC4 block inactive and TRPC4 PAM inactive.
Screening COCc1cc(=O)[nH]c(-c2ccccc2OC(F)(F)F)n1 returned TRPC6 inh inactive, TRPC4 agonist inactive, TRPC6 activator inactive, TRPC4 block inactive and TRPC4 PAM inactive.
Screening COc1ccc(C2/C=C\CN(C(=O)NC(C)C)CC(=O)N2Cc2ccc(F)cc2)cc1 (stereo not drawn) returned TRPC6 inh inactive, TRPC4 agonist inactive, TRPC6 activator inactive, TRPC4 block inactive and TRPC4 PAM inactive.
O=C(Cn1c(-c2ccccc2)c[n+]2ccsc12)c1ccc(Br)cc1 was read as TRPC6 inh -5.6, TRPC4 agonist 86, TRPC6 activator inactive, TRPC4 block inactive, TRPC4 PAM inactive, HEK293 MPD ctr-2 -122%, HEK293 MPD ctr 2-2 inactive, TRPC4 ctr mod 60%, TRPC4/MOR inh 2 97%, TRPC6 block conf inactive and TRPC6 act confirm inactive.
For CCN1CCN(c2c(Cl)cccc2NC(=O)c2ccc3nsnc3c2)CC1 the results were TRPC6 inh -9.6, TRPC4 agonist 63, TRPC6 activator inactive, TRPC4 block inactive, TRPC4 PAM 19, HEK293 MPD ctr-2 -206%, HEK293 MPD ctr 2-2 inactive, TRPC4 ctr mod -36%, TRPC4/MOR inh 2 64%, TRPC6 block conf 48% and TRPC6 act confirm inactive.
COC(=O)c1ccccc1N1CCS(=O)(=O)CC1 was read as TRPC6 inh inactive, TRPC4 agonist inactive, TRPC6 activator inactive, TRPC4 block inactive and TRPC4 PAM inactive.
CS(=O)(=O)N(CC(=O)Nc1ccc(S(=O)(=O)N2CCCC2)cc1)c1cccc(F)c1 was read as TRPC6 inh inactive, TRPC4 agonist inactive, TRPC6 activator inactive, TRPC4 block inactive and TRPC4 PAM inactive.
Screening O=C(Nc1cc(C(F)(F)F)ccc1Cl)c1cccnc1 returned TRPC6 inh inactive, TRPC4 agonist inactive, TRPC6 activator inactive, TRPC4 block inactive and TRPC4 PAM inactive.
For Cc1ccc2nc(Cl)c(/C=N/Nc3nc(C)cc(C)n3)c(=O)n2c1 the results were TRPC6 inh -8, TRPC4 agonist inactive, TRPC6 activator inactive, TRPC4 block inactive, TRPC4 PAM inactive, HEK293 MPD ctr-2 inactive, HEK293 MPD ctr 2-2 inactive, TRPC4 ctr mod -24%, TRPC4/MOR inh 2 inactive, TRPC6 block conf inactive and TRPC6 act confirm inactive.
`CCCCN1CCCC1CNC(=O)c1cc(C#N)c2ccccc2c1OC` (stereo not drawn) gave TRPC6 inh inactive, TRPC4 agonist inactive, TRPC6 activator inactive, TRPC4 block inactive and TRPC4 PAM inactive.
c1ccc(-c2cc(NCCN3CCCCC3)c3ccccc3n2)cc1 was read as TRPC6 inh -8.7, TRPC4 agonist inactive, TRPC6 activator inactive, TRPC4 block inactive, TRPC4 PAM inactive, HEK293 MPD ctr-2 -182%, HEK293 MPD ctr 2-2 66%, TRPC4 ctr mod -36%, TRPC4/MOR inh 2 72%, TRPC6 block conf 64% and TRPC6 act confirm inactive.
Cc1cc(C)cc(-n2c(C)cc(/C=N/NC(=O)CSc3ncccn3)c2C)c1 was read as TRPC6 inh -9.9, TRPC4 agonist inactive, TRPC6 activator inactive, TRPC4 block inactive, TRPC4 PAM inactive, TRPC4 sel inh 2 inactive, TRPC4 spec inactive, HEK293 MPD ctr 2-1 inactive, HEK293 MPD ctr-1 inactive, TRPC6 block conf inactive and TRPC6 act confirm inactive.

Screening data deposited in PubChem by Johns Hopkins Ion Channel Center.
